Reference: PubChem BioAssay AID651936 (NMMLSC, 2012)

Test system: AM2.2-beta2AR cells, FAP fluorogen binding after washes, flow cytometry
Assay: washout recovery of fluorogen binding to FAP – AM2.2-beta2AR cells, powder sets 3 and 4, mechanism study for beta2AR internalization ligand project (AID 651936)
Outline: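 Material: AM2.2-beta2AR cell line; medium: serum-free RPMI, 1% FBS RPMI wash medium; also added: TO1-2p at 150 nM final, added to cell aliquots; incubation: compound exposure 90 min, 37 °C; technique: flow cytometry of TO1-2p-labelled cell aliquots; read-out basis: TO1-2p binding versus number of washes; benchmarks: DMSO-only treated cells as negative control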

SMILES: O=C(Nc1ccc(S(=O)(=O)N2CCCCC2c2cccnc2)cc1)c1c(F)cccc1F (configuration not stated)
- normalized fluorogen binding (at 2 µM (top of the series)): 0.232

SMILES: CN(CC(=O)N1CCN(c2cccc(C(F)(F)F)c2)CC1)S(=O)(=O)c1ccc(F)cc1
- normalized fluorogen binding (at 60 µM (top of the series)): 0.233

SMILES: CN(CC(=O)N1CCN(c2ccccn2)CC1)S(=O)(=O)c1ccc(Br)cc1
- normalized fluorogen binding (at 0.2 µM (top of the series)): 0.145

SMILES: Cc1ccc(S(=O)(=O)N2CCCCC2C(=O)N2CCN(c3ccc(C(F)(F)F)cn3)CC2)cc1 (configuration not stated)
- normalized fluorogen binding (at 100 µM (top of the series)): 0.154

SMILES: CN(CC(=O)N1CCN(c2ccccn2)CC1)S(=O)(=O)c1ccc(Cl)cc1
- normalized fluorogen binding (at 0.2 µM (top of the series)): 0.143

SMILES: CC(=O)Nc1ccc(S(=O)(=O)N2CCCCC2c2cccnc2)cc1 (configuration not stated)
- normalized fluorogen binding (at 1.4 µM (top of the series)): 0.147
- normalized fluorogen binding (at 60 µM (top of the series)): 0.642

SMILES: CCCCC(=O)Nc1ccc(S(=O)(=O)N2CCCCC2c2cccnc2)cc1 (configuration not stated)
- normalized fluorogen binding (at 0.3 µM (top of the series)): 0.181

SMILES: CN(CC(=O)N1CCN(c2ccccn2)CC1)S(=O)(=O)c1ccccc1
- normalized fluorogen binding (at 0.85 µM (top of the series)): 0.218

SMILES: Cc1ccc(S(=O)(=O)N(C)CC(=O)N2CCN(c3ccccn3)CC2)cc1
- normalized fluorogen binding (at 0.8 µM (top of the series)): 0.124

SMILES: CCOC(=O)N1CCN(C(=O)CN(C)S(=O)(=O)c2ccc(Cl)cc2)CC1
- normalized fluorogen binding (at 10 µM (top of the series)): 0.122

SMILES: CC(C)n1nnc2cc(S(=O)(=O)N(C)CC(=O)N3CCN(c4ccccn4)CC3)ccc21
- normalized fluorogen binding (at 60 µM (top of the series)): 0.257
